In ChEMBL document CHEMBL1255409, “In vitro activity of ceftaroline against 623 diverse strains of anaerobic bacteria” (2010):
Values after ≈ are worked out from the molar mass of the structure shown.

Key:
Fusobacterium varium = assay: Antimicrobial activity against Fusobacterium varium under anaerobic conditions after 44 hrs by CLSI-M11-47 protocol based agar dilution method; type: functional
Summary of the method: (§1)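 Clinical isolates were stored at −70°C in 20% skim milk and identified phenotypically or by partial 16S rRNA sequencing. Each strain was subcultured twice from frozen stock. Cell paste from 48-h cultures was suspended in brucella broth to a 0.5 McFarland standard. About 10^5 CFU per spot were applied by Steers replicator to agar dilution plates prepared on the day of testing. Plates were incubated 44 h at 37°C in an anaerobic chamber. MIC was taken as the lowest concentration giving complete inhibition or marked reduction of growth versus the drug-free control.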

Clostridium perfringens = assay: Antimicrobial activity against Clostridium perfringens under anaerobic conditions after 44 hrs by CLSI-M11-47 protocol based agar dilution method; type: functional
Clostridium bolteae = assay: Antimicrobial activity against Clostridium bolteae under anaerobic conditions after 44 hrs by CLSI-M11-47 protocol based agar dilution method; type: functional; settings: Enterocloster bolteae
Summary of the method: (§2)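 Reference agar dilution per CLSI M11-A7 with plates made on test day. Clinical isolates were stored at −70°C in 20% skim milk, subcultured twice, and 48-h cell paste was suspended in brucella broth to 0.5 McFarland. About 10^5 CFU/spot was applied with a Steers replicator. Plates were incubated 44 h at 37°C anaerobically. MIC was the lowest concentration giving complete inhibition or marked growth reduction versus the drug-free control.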

Lacrimispora sphenoides = assay: Antimicrobial activity against Clostridium sphenoides under anaerobic conditions after 44 hrs by CLSI-M11-47 protocol based agar dilution method; type: functional; summary of the method: as §2
Prevotella denticola = assay: Antimicrobial activity against Prevotella denticola under anaerobic conditions after 44 hrs by CLSI-M11-47 protocol based agar dilution method; type: functional; summary of the method: as §1
Clostridium glycolicum = assay: Antimicrobial activity against Clostridium glycolicum under anaerobic conditions after 44 hrs by CLSI-M11-47 protocol based agar dilution method; type: functional; settings: Terrisporobacter glycolicus; summary of the method: as §2
Atopobium parvulum = assay: Antimicrobial activity against Atopobium parvulum under anaerobic conditions after 44 hrs by CLSI-M11-47 protocol based agar dilution method; type: functional; settings: Lancefieldella parvula; summary of the method: as §2
[1] = tested on: Actinomyces neuii subsp. anitratus; assay: Antimicrobial activity against Actinomyces neuii subsp. anitratus under anaerobic conditions after 44 hrs by CLSI-M11-47 protocol based agar dilution method; type: functional, Winkia neuii subsp. anitrata; settings: Winkia neuii; summary of the method: as §2
Fusobacterium mortiferum = assay: Antimicrobial activity against Fusobacterium mortiferum under anaerobic conditions after 44 hrs by CLSI-M11-47 protocol based agar dilution method; type: functional; summary of the method: as §2
Parvimonas micra = assay: Antimicrobial activity against Parvimonas micra under anaerobic conditions after 44 hrs by CLSI-M11-47 protocol based agar dilution method; type: functional; summary of the method: as §1
Bacteroides fragilis = assay: Antimicrobial activity against Bacteroides fragilis spp. under anaerobic conditions after 44 hrs by CLSI-M11-47 protocol based agar dilution method; type: functional; summary of the method: as §2
Clostridioides difficile = assay: Antimicrobial activity against Clostridium difficile under anaerobic conditions after 44 hrs by CLSI-M11-47 protocol based agar dilution method; type: functional; summary of the method: as §2
Slackia exigua = assay: Antimicrobial activity against Slackia exigua under anaerobic conditions after 44 hrs by CLSI-M11-47 protocol based agar dilution method; type: functional; summary of the method: as §1
Prevotella oris = assay: Antimicrobial activity against Prevotella oris under anaerobic conditions after 44 hrs by CLSI-M11-47 protocol based agar dilution method; type: functional; settings: Segatella oris; summary of the method: as §1
Propionibacterium avidum = assay: Antimicrobial activity against Propionibacterium avidum under anaerobic conditions after 44 hrs by CLSI-M11-47 protocol based agar dilution method; type: functional; settings: Cutibacterium avidum; summary of the method: as §1
Clostridium aldenense = assay: Antimicrobial activity against Clostridium aldenense under anaerobic conditions after 44 hrs by CLSI-M11-47 protocol based agar dilution method; type: functional; settings: Enterocloster aldenensis; summary of the method: as §2
Eubacterium saburreum = assay: Antimicrobial activity against Eubacterium saburreum under anaerobic conditions after 44 hrs by CLSI-M11-47 protocol based agar dilution method; type: functional; settings: Lachnoanaerobaculum saburreum; summary of the method: as §2
Anaerococcus tetradius = assay: Antimicrobial activity against Anaerococcus tetradius under anaerobic conditions after 44 hrs by CLSI-M11-47 protocol based agar dilution method; type: functional; summary of the method: as §2
Clostridium hathewayi = assay: Antimicrobial activity against Clostridium hathewayi under anaerobic conditions after 44 hrs by CLSI-M11-47 protocol based agar dilution method; type: functional; settings: Hungatella hathewayi; summary of the method: as §2
Gemella sanguinis = assay: Antimicrobial activity against Gemella sanguinis under anaerobic conditions after 44 hrs by CLSI-M11-47 protocol based agar dilution method; type: functional; summary of the method: as §1
Thomasclavelia ramosa = assay: Antimicrobial activity against Clostridium ramosum under anaerobic conditions after 44 hrs by CLSI-M11-47 protocol based agar dilution method; type: functional; summary of the method: as §2

Structure (SMILES): CCO/N=C(\C(=O)N[C@@H]1C(=O)N2C(C(=O)[O-])=C(Sc3nc(-c4cc[n+](C)cc4)cs3)CS[C@H]12)c1nsc(NP(=O)(O)O)n1 [CEFTAROLINE FOSAMIL]
- MIC50 (Fusobacterium varium): 0.25 µg/mL (≈ 0.365 µM)
- MIC90 (Fusobacterium varium): 0.5 µg/mL (≈ 0.73 µM)
- MIC50 (Clostridium perfringens): 0.125 µg/mL (≈ 0.183 µM)
- MIC90 (Clostridium perfringens): 0.25 µg/mL (≈ 0.365 µM)
- MIC50 (Clostridium bolteae): 1 µg/mL (≈ 1.46 µM)
- MIC90 (Clostridium bolteae): 2 µg/mL (≈ 2.92 µM)
- MIC50 (Lacrimispora sphenoides): 0.5 µg/mL (≈ 0.73 µM)
- MIC90 (Lacrimispora sphenoides): 16 µg/mL (≈ 23.4 µM)
- MIC50 (Prevotella denticola): 2 µg/mL (≈ 2.92 µM)
- MIC90 (Prevotella denticola): 32 µg/mL (≈ 46.7 µM)
- MIC50 (Clostridium glycolicum): 0.5 µg/mL (≈ 0.73 µM)
- MIC90 (Clostridium glycolicum): 16 µg/mL (≈ 23.4 µM)
- MIC50 (Atopobium parvulum): 0.125 µg/mL (≈ 0.183 µM)
- MIC90 (Atopobium parvulum): 0.25 µg/mL (≈ 0.365 µM)
- MIC50 [1]: 0.015 µg/mL (≈ 0.0219 µM)
- MIC90 [1]: 0.25 µg/mL (≈ 0.365 µM)
- MIC50 (Fusobacterium mortiferum): 8 µg/mL (≈ 11.7 µM)
- MIC90 (Fusobacterium mortiferum): 32 µg/mL (≈ 46.7 µM)
- MIC50 (Parvimonas micra): 0.06 µg/mL (≈ 0.0876 µM)
- MIC90 (Parvimonas micra): 0.25 µg/mL (≈ 0.365 µM)
- MIC50 (Bacteroides fragilis): 64 µg/mL (≈ 93.5 µM)
- MIC90 (Bacteroides fragilis): > 64 µg/mL
- MIC50 (Clostridioides difficile): 0.5 µg/mL (≈ 0.73 µM)
- MIC90 (Clostridioides difficile): 16 µg/mL (≈ 23.4 µM)
- MIC50 (Slackia exigua): 0.125 µg/mL (≈ 0.183 µM)
- MIC90 (Slackia exigua): 0.25 µg/mL (≈ 0.365 µM)
- MIC50 (Prevotella oris): 2 µg/mL (≈ 2.92 µM)
- MIC90 (Prevotella oris): 32 µg/mL (≈ 46.7 µM)
- MIC50 (Propionibacterium avidum): 0.25 µg/mL (≈ 0.365 µM)
- MIC90 (Propionibacterium avidum): 0.25 µg/mL (≈ 0.365 µM)
- MIC50 (Clostridium aldenense): 1 µg/mL (≈ 1.46 µM)
- MIC90 (Clostridium aldenense): 2 µg/mL (≈ 2.92 µM)
- MIC50 (Eubacterium saburreum): 0.125 µg/mL (≈ 0.183 µM)
- MIC90 (Eubacterium saburreum): 0.25 µg/mL (≈ 0.365 µM)
- MIC50 (Anaerococcus tetradius): 0.03 µg/mL (≈ 0.0438 µM)
- MIC90 (Anaerococcus tetradius): 0.125 µg/mL (≈ 0.183 µM)
- MIC50 (Clostridium hathewayi): 1 µg/mL (≈ 1.46 µM)
- MIC90 (Clostridium hathewayi): 2 µg/mL (≈ 2.92 µM)
- MIC50 (Gemella sanguinis): 0.06 µg/mL (≈ 0.0876 µM)
- MIC90 (Gemella sanguinis): 1 µg/mL (≈ 1.46 µM)
- MIC50 (Thomasclavelia ramosa): 1 µg/mL (≈ 1.46 µM)
- MIC90 (Thomasclavelia ramosa): 1 µg/mL (≈ 1.46 µM)

Structure (SMILES): CO/N=C(\C(=O)N[C@@H]1C(=O)N2C(C(=O)O)=C(CSc3nc(=O)c(O)nn3C)CS[C@H]12)c1csc(N)n1 [CEFTRIAXONE]
- MIC50 (Fusobacterium varium): 1 µg/mL (≈ 1.8 µM)
- MIC90 (Fusobacterium varium): 8 µg/mL (≈ 14.4 µM)
- MIC50 (Clostridium perfringens): 0.5 µg/mL (≈ 0.902 µM)
- MIC90 (Clostridium perfringens): 2 µg/mL (≈ 3.61 µM)
- MIC50 (Clostridium bolteae): 4 µg/mL (≈ 7.21 µM)
- MIC90 (Clostridium bolteae): 32 µg/mL (≈ 57.7 µM)
- MIC50 (Lacrimispora sphenoides): 2 µg/mL (≈ 3.61 µM)
- MIC90 (Lacrimispora sphenoides): 64 µg/mL (≈ 115 µM)
- MIC50 (Prevotella denticola): 1 µg/mL (≈ 1.8 µM)
- MIC90 (Prevotella denticola): 8 µg/mL (≈ 14.4 µM)
- MIC50 (Clostridium glycolicum): 2 µg/mL (≈ 3.61 µM)
- MIC90 (Clostridium glycolicum): 64 µg/mL (≈ 115 µM)
- MIC50 (Atopobium parvulum): 0.5 µg/mL (≈ 0.902 µM)
- MIC90 (Atopobium parvulum): 2 µg/mL (≈ 3.61 µM)
- MIC50 [1]: 0.125 µg/mL (≈ 0.225 µM)
- MIC90 [1]: 0.5 µg/mL (≈ 0.902 µM)
- MIC50 (Fusobacterium mortiferum): > 64 µg/mL
- MIC90 (Fusobacterium mortiferum): > 64 µg/mL
- MIC50 (Parvimonas micra): 0.5 µg/mL (≈ 0.902 µM)
- MIC90 (Parvimonas micra): 1 µg/mL (≈ 1.8 µM)
- MIC50 (Bacteroides fragilis): > 64 µg/mL
- MIC90 (Bacteroides fragilis): > 64 µg/mL
- MIC50 (Clostridioides difficile): 2 µg/mL (≈ 3.61 µM)
- MIC90 (Clostridioides difficile): 64 µg/mL (≈ 115 µM)
- MIC50 (Slackia exigua): 0.5 µg/mL (≈ 0.902 µM)
- MIC90 (Slackia exigua): 2 µg/mL (≈ 3.61 µM)
- MIC50 (Prevotella oris): 1 µg/mL (≈ 1.8 µM)
- MIC90 (Prevotella oris): 8 µg/mL (≈ 14.4 µM)
- MIC50 (Propionibacterium avidum): 0.25 µg/mL (≈ 0.451 µM)
- MIC90 (Propionibacterium avidum): 0.5 µg/mL (≈ 0.902 µM)
- MIC50 (Clostridium aldenense): 4 µg/mL (≈ 7.21 µM)
- MIC90 (Clostridium aldenense): 32 µg/mL (≈ 57.7 µM)
- MIC50 (Eubacterium saburreum): 0.5 µg/mL (≈ 0.902 µM)
- MIC90 (Eubacterium saburreum): 2 µg/mL (≈ 3.61 µM)
- MIC50 (Anaerococcus tetradius): 0.25 µg/mL (≈ 0.451 µM)
- MIC90 (Anaerococcus tetradius): 0.5 µg/mL (≈ 0.902 µM)
- MIC50 (Clostridium hathewayi): 4 µg/mL (≈ 7.21 µM)
- MIC90 (Clostridium hathewayi): 32 µg/mL (≈ 57.7 µM)
- MIC50 (Gemella sanguinis): 0.25 µg/mL (≈ 0.451 µM)
- MIC90 (Gemella sanguinis): 16 µg/mL (≈ 28.9 µM)
- MIC50 (Thomasclavelia ramosa): 0.25 µg/mL (≈ 0.451 µM)
- MIC90 (Thomasclavelia ramosa): 0.5 µg/mL (≈ 0.902 µM)
